Active and inactive are the calls of the source. The rule behind the calls is not given here.

A word on the half-life: it is how long it takes for the measured level to halve. High values mean slow decline, low ones rapid decline.

One data set concerns Hydroxyapatite. The data set is described as follows: Binding affinity to hydroxyapatite at 3.2 to 3.7 mM after 1 hr by NMR analysis relative to control.
Conditions: not given
In a few lines:
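Synthetic hydroxyapatite used as a bone model. Each bisphosphonate solution was mixed with HAP for 1 h. Percent HAP-bound was calculated from the solution concentration difference before and after incubation. Statistical comparison by t test.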
With `CC(O)(P(=O)(O)O)P(=O)(O)O` [ETIDRONIC ACID], the Activity was 70%. Still for that read-out and setting: in the case of `NCCCC(O)(P(=O)(O)O)P(=O)(O)O` it was 70%; in that of `O=P(O)(O)CP(=O)(O)O`, 70%; in that of `O=P(O)(O)C(Cl)(Cl)P(=O)(O)O` [CLODRONIC ACID], 41.9%.

The next data set relates to Hydroxyapatite. The data set is described as follows: Binding affinity to hydroxyapatite at 3.6 to 10.7 mM after 1 hr by NMR analysis relative to control.
Conditions: not given
The method, boiled down:
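Hydroxyapatite (HAP) used as a synthetic bone surrogate. BP solution mixed with HAP for 1 h. Bound fraction expressed as percent of BP bound to HAP, calculated from the concentration difference of the BP solution before and after HAP incubation. Statistics by t test.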
With `CC(C)OP(=O)(OC(C)C)C(C)(O)P(=O)(O)O` (stereo unspecified), the Activity amounted to 11.4%. On to `CC(C)OP(=O)(O)C(Cl)(Cl)P(=O)(O)O`, for which the outcome was inactive. The same measure, in the same setting: the same measure for `COP(=O)(O)C(C)(O)P(=O)(O)OC` (stereo unspecified): 3.8%; for `COP(=O)(O)CP(=O)(OC)OC`: “inactive”; for `COP(=O)(O)C(C)(O)P(=O)(O)O` (stereo unspecified): 55.6%. Still for that read-out and setting: the same measure for `COP(=O)(O)C(Cl)(Cl)P(=O)(O)O`: “inactive”.

Molecule `CC(=O)NCCCC(OC(C)=O)(P(=O)(O)O)P(=O)(O)O` had an Activity of 47.7%.

`CC(O)(P(=O)(O)O)P(=O)(O)Oc1ccccc1` (stereo unspecified) returned an Activity of 48%. For `COP(=O)(O)CP(=O)(O)OC`, the result was inactive. Regarding `COP(=O)(O)C(O)(CCCN)P(=O)(O)O` (stereo unspecified), the Activity was 31%. Consider `COP(=O)(O)C(C)(O)P(=O)(OC)OC` (stereo unspecified), for which the outcome was inactive. The same measure, in the same setting: in the case of `COP(=O)(OC)C(C)(O)P(=O)(O)O` (stereo unspecified) it was 12.6%. `COP(=O)(O)CP(=O)(O)O` yielded an Activity of 18.6%. The same measure, in the same setting: the same measure for `COP(=O)(OC)C(O)(CCCN)P(=O)(O)O` (stereo unspecified): 21.7%.

Test system in another data set: not listed separately
The data set is described as follows: Half life in human plasma at 0.015 mg/kg, iv. The class given is ADME, organism-based.
Conditions: not given
Turning to `CC(O)(P(=O)(O)O)P(=O)(O)O` [ETIDRONIC ACID], the half-life is 60 min.

Test system in a further data set: not listed separately
The data set is described as follows: Half life in human plasma at 2.5 to 4 mg/kg, iv. The class given is ADME, organism-based.
Conditions: not given
As to `O=P(O)(O)C(Cl)(Cl)P(=O)(O)O` [CLODRONIC ACID], the half-life was 60 min.

Another data set concerns Homo sapiens. The data set is described as follows: Half life in human plasma at 1 mg/kg, iv. The format is ADME, organism-based. Particulars: in vivo.
With `NCCC(O)(P(=O)(O)O)P(=O)(O)O` [PAMIDRONIC ACID], the t1/2 is 1 h.

(Values after ChEMBL document CHEMBL3576863, “Structural requirements for bisphosphonate binding on hydroxyapatite: NMR study of bisphosphonate partial esters” (ACS Med Chem Lett, 2015).)
